Data reported in PubChem BioAssay AID1046 (PCMD, 2008).
In all, about 220,000 compounds went through this assay and about 560 (0.25%) were called active.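 The calls were made as follows: active = inhibition at or above 40%; inactive = inhibition below 40%.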 Many of the other results were omitted from the sample, so actives are more common in it than they were.

Target: Prothrombin (Homo sapiens) (UniProt P00734)
Test: human alpha-thrombin inhibitors, primary screen, counter-screen for coagulation protease inhibitor project, biochemical, 1536-well, fluorogenic AMC substrate (AID 1046);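 also: 0% = enzyme with no compound and 100% = wells without enzyme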
Settings: Boc-VPR-AMC fluorogenic substrate cleavage, at 5 µM, active compounds read high
Method in brief: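 Test system: human alpha-thrombin protein / Dosing: one concentration per compound, 5 µM, with 0.2% DMSO / Medium: pH 7.5 Tris-saline with Tween 20 / Benchmarks: no-compound enzyme wells and no-enzyme blanks / Read-out basis: percent inhibition of thrombin substrate cleavage / Timing: reaction at room temperature / Measured by: fluorescence, ex 355 nm, em 460 nm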

| Compound | inhibition |
| --- | --- |
| CC(=O)OCCOCn1cnn2c(=O)c(Br)c(C)nc12 | 0.26% (inactive) |
| CCC(C)[C@@H](C(=O)N1CCNCC1)n1cc(CCCCN)nn1 (stereo partly specified) | -2.39% (inactive) |
| CC1(OC(=O)CCc2ccccc2)C(=O)C=C2C=C(c3ccc(C#N)cc3)N(CCc3ccccn3)C=C2C1=O (stereo unspecified) | -12.4% (inactive) |
| COc1ccc(S(=O)(=O)N2CCC(C(=O)OCC(=O)c3ccccc3)CC2)cc1[N+](=O)[O-] | 0.56% (inactive) |
| c1ccc(-c2nc(NCc3ccco3)c3ccccc3n2)cc1 | 3.14% (inactive) |
| Cc1ccc(C)c(NC(=O)C2Cc3ccccc3CN2C(=O)OCc2ccccc2)c1 (stereo unspecified) | 104% (active) |
| CCC(=O)NCc1cc(-c2nn(C)c(=O)c3ccccc23)ccc1OC | 2.19% (inactive) |
| Cn1cc(CN2CCCCC2c2ccccn2)c(-c2ccc3c(c2)OCCO3)n1 (stereo unspecified) | -14.8% (inactive) |
| CCN(CC)CCC(c1ccc2c(c1)OCO2)c1c(OC)cc(OC)c2c(-c3ccccc3)cc(=O)oc12 (stereo unspecified) | -12.8% (inactive) |
| CC(C)Cc1ccc(C(C)C(=N)N)cc1 (stereo unspecified) | -0.2% (inactive) |
| CCCC(=O)OCC(=O)Nc1cc(Cl)ccc1[N+](=O)[O-] | -3.57% (inactive) |
| CCN(CC)C(=O)N(CC)Cc1ccccc1 | -4.01% (inactive) |
| CC(C)CC(CC(C)C)=NNC(=O)c1ccc(CSc2nncn2C)cc1 | 6.95% (inactive) |
| Cc1ccc(NC(=O)C2CCCN(S(=O)(=O)c3c(C)noc3C)C2)c(C)c1 (stereo unspecified) | -4.66% (inactive) |
| CC(C)N1C(=O)N(c2ccccc2)C(C)(O)CC1(C)C (stereo unspecified) | -4.92% (inactive) |
| COc1ccc(OC)c(-n2c(-c3ccn[nH]3)n[nH]c2=S)c1 | -4.83% (inactive) |
| O=C(c1cccc([N+](=O)[O-])c1)N1CCN(C(=O)c2ccco2)CC1 | -2.02% (inactive) |
| Cc1ccccc1Cn1nc(C)c(NC(=O)C(F)(F)F)c1C | -1.16% (inactive) |
| CCCN(CCC)c1c([N+](=O)[O-])c(=O)oc2ccccc12 | 0.93% (inactive) |
| CC(C)(C)NC(=O)c1cccc(NC(=O)Cc2ccc(Br)cc2)c1 | -6.49% (inactive) |
| ClC1(Cl)CC1CSc1ncn[nH]1 (stereo unspecified) | 102% (active) |
| O=C(NC1CCN(Cc2ccccc2)CC1)c1cc(Br)c(Br)[nH]1 | 1.26% (inactive) |
| COc1ccc(CN2CCC(c3nc4ccc(Cl)cc4[nH]3)CC2)cc1 | 1.55% (inactive) |
| O=C(NCC1CCCO1)c1cc(-c2ccccc2)nc2ccccc12 (stereo unspecified) | 3.52% (inactive) |

| Compound | inhibition |
| --- | --- |
| CCn1ncc(CNC(=O)C2(C)CC2(Br)Br)c1C (stereo unspecified) | -5.28% (inactive) |
| CCOC(=O)N/N=C1\CC(C)S(=O)(=O)c2ccc(Cl)cc21 (stereo unspecified) | 28.2% (inactive) |
| C=C(C)COc1ccc(-c2nc(N)ncc2-c2ccccc2OC)c(O)c1 | -2.7% (inactive) |
| CCCCNS(=O)(=O)c1ccc2nc(SCC(=O)Nc3cc(C)cc(C)c3)[nH]c2c1 | -6.37% (inactive) |
| COc1ccccc1N1CCN(c2ccc([N+](=O)[O-])nc2)CC1 | 1.48% (inactive) |
| CC(C)(C)C1CCC(OC(=O)CCC(=O)Nc2ccccc2)CC1 (stereo unspecified) | -0.51% (inactive) |
| CCCC(=O)n1nc(-c2ccccc2)nc1N | 27.1% (inactive) |
| CCn1c(=O)c2cc(C(=O)Nc3cccc(C(C)=O)c3)sc2c2ccccc21 | -4.44% (inactive) |
| CCOC(=O)C1CCN(c2c(Nc3cc(C)cc(C)c3)c(=O)c2=O)CC1 | -1.29% (inactive) |
| CC(C)S(=O)(=O)c1csc(NC(=O)Nc2ccc(Cl)cc2)c1Cl | 3.02% (inactive) |
| CCOc1nc(NCCN2CCOCC2)nc(Nc2ccc(C)cc2)n1 | 63.7% (active) |
| O=C(Cn1c2[n+](c3ccc(C(F)(F)F)cc31)CCCCC2)Nc1c(F)cccc1F | -11.3% (inactive) |
| CCN(C(=O)CSc1nnc2ccccn12)C1CCS(=O)(=O)C1 (stereo unspecified) | 2.43% (inactive) |
| COc1ccc(-n2c(O)c(C=NCC(c3ccco3)N3CCCC3)c3ccccc3c2=O)cc1OC (stereo unspecified) | 1.85% (inactive) |
| CCCC/C(C)=N/NC(=O)NC1CCCCC1 | -6.13% (inactive) |
| O=C(Nc1nsc(-c2ccccc2)n1)c1ccncc1 | 3.88% (inactive) |
| Cc1cccc(NC(=S)Nc2ccc(Br)cc2)c1 | 3.41% (inactive) |
| CC(=O)C1=C(O)C(=O)N(c2cccnc2)C1c1ccc([N+](=O)[O-])cc1 (stereo unspecified) | 2.53% (inactive) |
| O=C(Nc1n[nH]c(C(F)(F)F)n1)c1cccs1 | 5% (inactive) |
| CCOC(=O)CSc1nc(C)cc2c1C(=O)OC2 | -3.04% (inactive) |
| Cn1nnc(NC(=O)CSc2ncn[nH]2)n1 | -4.19% (inactive) |
| CCN1CCN(c2nc(Nc3cc(OC)ccc3OC)nc(Nc3cc(OC)ccc3OC)n2)CC1 | -2.15% (inactive) |
| O=C(Nc1cc2c3c(c1)C1CCCC1CN3CC1CCCC21)c1ccc([N+](=O)[O-])cc1 (stereo unspecified) | 101% (active) |
| CN1CCN(CCC(=O)N/N=C/C=C2\N(C)c3ccccc3C2(C)C)CC1 | -4.81% (inactive) |

| Compound | inhibition |
| --- | --- |
| CCc1nnc(NC(=O)CCC(=O)O)s1 | 8.11% (inactive) |
| Cc1ccc2cc(C)c(N3CCC(C)CC3)nc2c1 | -2.54% (inactive) |
| Cc1[nH]c2ccccc2c1-c1ccc(Cl)nn1 | 1.85% (inactive) |
| COc1ccc(C(C)=O)cc1CSc1nc2nc(C)cc(C)n2n1 | -1.59% (inactive) |
| COc1ccc(N2CCN(C(=O)CNC(=O)c3ccc(C(C)(C)C)cc3)CC2)cc1 | 12.8% (inactive) |
| CCc1nnc(NC(=O)CCC(=O)NCc2ccccc2OC)s1 | 2.56% (inactive) |
| CN(Cc1ccccn1)Cc1nc(-c2ccc(Cl)cc2)no1 | 57.7% (active) |
| Cc1nc(SCC(=O)N2CCc3ccccc3C2)c2c(C)c(C)sc2n1 | 103% (active) |
| COc1ccccc1-c1noc(CSc2nc(C)cc(=O)[nH]2)n1 | -11.8% (inactive) |
| Cc1ccccc1CC1(CO)CCCN(C(=O)c2cc(-c3ccccc3)no2)C1 (stereo unspecified) | -8.1% (inactive) |
| C=CCN(C(=O)Nc1ccc2oc(C)nc2c1)c1ccccc1 | -2.2% (inactive) |
| CS(=O)(=O)n1nc(-c2ccccc2)nc1NCc1ccco1 | -2.92% (inactive) |
| OCCC#Cc1ccc(CN2CCN(Cc3ccsc3)C(CCO)C2)cc1 (stereo unspecified) | -1.75% (inactive) |
| CS(=O)(=O)n1nc(-c2ccco2)nc1N | 1.66% (inactive) |
| O=C(Nc1nnc(COc2ccccc2)s1)Nc1ccccc1F | 1.51% (inactive) |
| CCn1cc(CNC(=O)c2cc([N+](=O)[O-])c(C)c([N+](=O)[O-])c2)cn1 | -0.78% (inactive) |
| Cc1noc(C)c1S(=O)(=O)N1CCCC(C(=O)Nc2nccs2)C1 (stereo unspecified) | -1.5% (inactive) |
| COCC1CCCN(Cc2cn[nH]c2-c2cc3ccccc3o2)C1 (stereo unspecified) | -10.5% (inactive) |
| CC1CC(=O)Nc2ccccc2N1S(=O)(=O)c1cccs1 (stereo unspecified) | -3.5% (inactive) |
| CC(=O)NC(NC(=S)Nc1c(C)n(C)n(-c2ccccc2)c1=O)C(Cl)(Cl)Cl (stereo unspecified) | -5.85% (inactive) |
| Cc1ccc(C)c2[nH]c(=O)c(CN(Cc3cccnc3)C(=S)NCc3ccco3)cc12 | -27% (inactive) |
| CCNC(=S)NNC(=O)C1CCN(Cc2ccccc2)CC1 | -3.23% (inactive) |
| CCOc1cc(NC(=S)NCCCN(C)C)c(OCC)cc1NC(=O)C1CC1 | -9.76% (inactive) |
| Clc1ccc(CSc2nnc3c(n2)[nH]c2ccccc23)cc1 | -0.71% (inactive) |

| Compound | inhibition |
| --- | --- |
| O=C1/C(=C\c2cccnc2)CN(Cc2ccccc2)C/C1=C\c1cccnc1 | 10.5% (inactive) |
| COC(=O)Cn1cc(C(=O)c2cccs2)c2ccccc21 | 47% (active) |
| Cc1ccc(S(=O)(=O)N(C)C)cc1NC(=O)/C=C/c1cccs1 | -6.43% (inactive) |
| CCC(C(=O)Nc1ccc(C(C)C)cc1)c1ccccc1 (stereo unspecified) | -7.56% (inactive) |
| CCOC(=O)C1CCN(c2ccc(C(=O)O)cc2[N+](=O)[O-])CC1 | -6.48% (inactive) |
| O=C(O)C(F)(F)C(NCc1ccccc1)c1ccccc1 (stereo unspecified) | 5.86% (inactive) |
| COCCOC(=O)c1c(C)oc2cc(Br)c(OCC(N)=O)cc12 | -6.6% (inactive) |
| O=C(Cn1cc(C(=O)c2cccs2)c2ccccc21)NCc1cccs1 | -2.66% (inactive) |
| CC1=NCCN1S(=O)(=O)c1cccc([N+](=O)[O-])c1 | 2.02% (inactive) |
| Cc1nc(SCc2ccc(F)cc2)c([N+](=O)[O-])[nH]1 | -2.86% (inactive) |
| Cc1ccc(SC(C)C(=O)NCc2ccc(F)cc2)cc1 (stereo unspecified) | -10% (inactive) |
| Cc1ccc(S(=O)(=O)/N=C(\CN2CCOCC2)N2CCOCC2)cc1 | -16.3% (inactive) |
| COc1ccc(C(=O)Nc2ccc(F)cc2F)cc1 | -13.8% (inactive) |
| COCC(=O)Nc1cc(C(=O)OC)cc(C(=O)OC)c1 | 0.93% (inactive) |
| O=C(CCCOc1ccc(Cl)cc1Cl)NNC(=O)C1CCC1 | -6.08% (inactive) |
| S=c1[nH]nc(-c2ccncc2)n1/N=C/c1ccccc1Cl | -3.11% (inactive) |
| O=C(Cn1cnc([N+](=O)[O-])n1)NCCc1ccccc1 | -6.67% (inactive) |
| CC1CN(S(=O)(=O)c2ccc(C(=O)NN3CCN(C)CC3)cc2)CC(C)O1 (stereo unspecified) | -9.4% (inactive) |
| Cc1cc(C)n2nc(C(=O)N(C)C(c3ccccc3)c3ccccc3)nc2n1 | -10.8% (inactive) |
| Cc1cc(=O)[nH]c(S)c1C#N | -5% (inactive) |
| CN(c1ccc(OCC(=O)NC2=NCCS2)cc1)S(=O)(=O)c1ccc(F)cc1 | -4.51% (inactive) |
| CSc1c(SCc2ccccc2)cnn(Cc2ccccc2)c1=O | 0.48% (inactive) |
| CN1CCN(C(=O)C2C3C=CC(C3)C2C(=O)O)CC1 (stereo unspecified) | -0.84% (inactive) |
| S=C(Nc1ccc(Br)cc1Cl)N1CCC2(CC1)OCCO2 | -1.42% (inactive) |
